Measured values reported in ChEMBL document CHEMBL4270642, “Boronic ester-linked macrocyclic lipopeptides as serine protease inhibitors targeting Escherichia coli type I signal peptidase” (Eur J Med Chem, 2018).
In brackets after ≈: the same amount, converted by molar mass. Square brackets hold non-standard residues; d marks the D form. Peptide text beside a SMILES is read from it. * marks the point of attachment. Benzoyl(4-(4-hexylphenyl)) = CCCCCCc1ccc(-c2ccc(C(=O)*)cc2)cc1; boroAla = C[C@H](N*)B(O)O; Orn = NCCC[C@H](N)C(=O)O

What was measured:
[1] = system: HepG2; test: Cytotoxicity against human HepG2 cells after 72 hrs by FMSA; type: cell-based; conditions: HepG2, 72 h
Outline: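 HepG2 (ATCC) grown in EMEM with 10% FBS, pen/strep, 2 mM L-glutamine, used up to 20 passages. Seeded at 1000 cells/well, cultured overnight, then dosed acoustically from DMSO stocks. Eight two-fold dilutions in duplicate from top 64 or 32 µM; 72 h at 37 °C, 5% CO2. Fluorescein diacetate hydrolysis read at ex 485/em 530 nm; IC50 by non-linear regression.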

[2] = target: Signal peptidase I (Escherichia coli K-12) (UniProt P00803); test: Inhibition of Escherichia coli type 1 signal peptidase lepB assessed as residual activity at 0.0024 uM preincubated for 10 mins followed by Dabcyl-VGGTATAYGAFSRPGLE-(EDANS)-OH substrate addition measured after 2 hrs by FRET based assay (reference value: 100%)
Outline: (§1)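 EcLepB (about 50 nM estimated) preincubated 10 min with compound. Reaction started with Dabcyl/EDANS FRET peptide at 8 µM final (Km 20 µM). Fluorescence followed continuously at 535 nm, 22 °C, for 2 h. Cleavage rates plotted against inhibitor concentration; IC50 from non-linear regression of sigmoidal dose-response curves.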

[3] = target: Signal peptidase I (Escherichia coli K-12) (UniProt P00803); test: Inhibition of Escherichia coli type 1 signal peptidase lepB assessed as residual activity at 0.0195 uM preincubated for 10 mins followed by Dabcyl-VGGTATAYGAFSRPGLE-(EDANS)-OH substrate addition measured after 2 hrs by FRET based assay (reference value: 100%); outline: as §1
[4] = system: Escherichia coli; test: Antibacterial activity against Escherichia coli D22 CGSG 5163 harboring Ips mutant after 16 to 20 hrs by broth microdilution method; type: functional
Outline: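 Broth microdilution in cation-adjusted Mueller-Hinton II broth, following EUCAST and CLSI guidelines. Two-fold series at final concentrations 64 down to 0.25 µg/mL, with medium-only and growth controls. Inoculum from fresh colonies (18-24 h, 35 °C ± 2 °C) adjusted to 0.5 McFarland, final ≈5 × 10^5 CFU/mL. Plates incubated unshaken 16-20 h at 35 °C ± 2 °C. MIC read visually as complete inhibition of growth.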

[5] = target: Signal peptidase I (Escherichia coli K-12) (UniProt P00803); test: Inhibition of Escherichia coli type 1 signal peptidase lepB assessed as residual activity at 2.5 uM preincubated for 10 mins followed by Dabcyl-VGGTATAYGAFSRPGLE-(EDANS)-OH substrate addition measured after 2 hrs by FRET based assay (reference value: 100%); outline: as §1
[6] = target: Signal peptidase I (Escherichia coli K-12) (UniProt P00803); test: Inhibition of Escherichia coli type 1 signal peptidase lepB assessed as residual activity at 0.0049 uM preincubated for 10 mins followed by Dabcyl-VGGTATAYGAFSRPGLE-(EDANS)-OH substrate addition measured after 2 hrs by FRET based assay (reference value: 100%); outline: as §1
[7] = target: Signal peptidase I (Escherichia coli K-12) (UniProt P00803); test: Inhibition of Escherichia coli type 1 signal peptidase lepB assessed as residual activity at 1.25 uM preincubated for 10 mins followed by Dabcyl-VGGTATAYGAFSRPGLE-(EDANS)-OH substrate addition measured after 2 hrs by FRET based assay (reference value: 100%); outline: as §1
[8] = target: Signal peptidase I (Escherichia coli K-12) (UniProt P00803); test: Inhibition of Escherichia coli type 1 signal peptidase lepB assessed as residual activity at 0.0391 uM preincubated for 10 mins followed by Dabcyl-VGGTATAYGAFSRPGLE-(EDANS)-OH substrate addition measured after 2 hrs by FRET based assay (reference value: 100%); outline: as §1
[9] = target: Signal peptidase I (Escherichia coli K-12) (UniProt P00803); test: Inhibition of Escherichia coli type 1 signal peptidase lepB assessed as residual activity at 0.625 uM preincubated for 10 mins followed by Dabcyl-VGGTATAYGAFSRPGLE-(EDANS)-OH substrate addition measured after 2 hrs by FRET based assay (reference value: 100%); outline: as §1
[10] = target: Signal peptidase I (Escherichia coli K-12) (UniProt P00803); test: Inhibition of Escherichia coli type 1 signal peptidase lepB assessed as residual activity at 0.0012 uM preincubated for 10 mins followed by Dabcyl-VGGTATAYGAFSRPGLE-(EDANS)-OH substrate addition measured after 2 hrs by FRET based assay (reference value: 100%); outline: as §1
[11] = target: Signal peptidase I (Escherichia coli K-12) (UniProt P00803); test: Inhibition of Escherichia coli type 1 signal peptidase lepB assessed as residual activity at 0.3125 uM preincubated for 10 mins followed by Dabcyl-VGGTATAYGAFSRPGLE-(EDANS)-OH substrate addition measured after 2 hrs by FRET based assay (reference value: 100%); outline: as §1
[12] = system: Pseudomonas aeruginosa; test: Antibacterial activity against Pseudomonas aeruginosa PAO1 after 16 to 20 hrs by broth microdilution method; type: functional
Outline: (§2)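 Broth microdilution in cation-adjusted Mueller-Hinton II per EUCAST/CLSI; two-fold compound series 64 down to 0.25 µg/mL final. Inoculum from fresh colonies (non-selective agar, 18-24 h, 35 ± 2 °C), adjusted to 0.5 McFarland, diluted to about 5 × 10^5 CFU/mL final. Static incubation 16-20 h at 35 ± 2 °C; MIC read visually as complete growth inhibition against medium-only wells.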

[13] = system: Pseudomonas aeruginosa; test: Antibacterial activity against efflux defective Pseudomonas aeruginosa PAO750 after 16 to 20 hrs by broth microdilution method; type: functional; outline: as §2
[14] = target: Signal peptidase I (Escherichia coli K-12) (UniProt P00803); test: Inhibition of Escherichia coli type 1 signal peptidase lepB assessed as residual activity at 5 uM preincubated for 10 mins followed by Dabcyl-VGGTATAYGAFSRPGLE-(EDANS)-OH substrate addition measured after 2 hrs by FRET based assay (reference value: 100%); outline: as §1
[15] = system: Acinetobacter baumannii; test: Antibacterial activity against Acinetobacter baumannii ATCC 19606 after 16 to 20 hrs by broth microdilution method; type: functional; conditions: ATCC 19606 = CIP 70.34 = JCM 6841; outline: as §2
[16] = system: Klebsiella pneumoniae; test: Antibacterial activity against Klebsiella pneumoniae ATCC 13883 after 16 to 20 hrs by broth microdilution method; type: functional; outline: as §2
[17] = target: Signal peptidase I (Escherichia coli K-12) (UniProt P00803); test: Inhibition of Escherichia coli type 1 signal peptidase lepB assessed as residual activity at 10 uM preincubated for 10 mins followed by Dabcyl-VGGTATAYGAFSRPGLE-(EDANS)-OH substrate addition measured after 2 hrs by FRET based assay (reference value: 100%); outline: as §1
[18] = system: Escherichia coli; test: Antibacterial activity against tolC deficient Escherichia coli CH3130 after 16 to 20 hrs by broth microdilution method; type: functional; outline: as §2
[19] = target: Signal peptidase I (Escherichia coli K-12) (UniProt P00803); test: Inhibition of Escherichia coli type 1 signal peptidase lepB assessed as residual activity at 0.1563 uM preincubated for 10 mins followed by Dabcyl-VGGTATAYGAFSRPGLE-(EDANS)-OH substrate addition measured after 2 hrs by FRET based assay (reference value: 100%); outline: as §1
[20] = target: Signal peptidase I (Escherichia coli K-12, UniProt P00803); test: Inhibition of Escherichia coli type 1 signal peptidase lepB preincubated for 10 mins followed by Dabcyl-VGGTATAYGAFSRPGLE-(EDANS)-OH substrate addition measured after 2 hrs by FRET based assay; outline: as §1
[21] = system: Staphylococcus aureus; test: Antibacterial activity against Staphylococcus aureus ATCC 29213 after 16 to 20 hrs by broth microdilution method; type: functional; outline: as §2
[22] = system: Escherichia coli; test: Antibacterial activity against Escherichia coli ATCC 25922 after 16 to 20 hrs by broth microdilution method; type: functional; outline: as §2
[23] = target: Signal peptidase I (Escherichia coli K-12) (UniProt P00803); test: Inhibition of Escherichia coli type 1 signal peptidase lepB assessed as residual activity at 0.0006 uM preincubated for 10 mins followed by Dabcyl-VGGTATAYGAFSRPGLE-(EDANS)-OH substrate addition measured after 2 hrs by FRET based assay (reference value: 100%); outline: as §1
[24] = Hemolytic activity in human RBC at 100 uM after 45 mins by spectrophotometric method relative to control; type: ADME, cell-based, Erythrocyte; conditions: red blood cells (erythrocytes), read-out: Activity
Outline: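 Heparinized human blood; red cells washed three times in Tyrode buffer pH 7.4. Compound at 100 µM final with 1% DMSO and 50% RBC, shaken (250 rpm) 45 min at 37 °C. Cells pelleted (1000 × g, 10 min); supernatant haemoglobin at 540 nm. Percent lysis relative to buffer-only and 2% Triton X-100 controls.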

[25] = target: Signal peptidase I (Escherichia coli K-12) (UniProt P00803); test: Inhibition of Escherichia coli type 1 signal peptidase lepB assessed as residual activity at 0.0781 uM preincubated for 10 mins followed by Dabcyl-VGGTATAYGAFSRPGLE-(EDANS)-OH substrate addition measured after 2 hrs by FRET based assay (reference value: 100%); outline: as §1
[26] = target: Signal peptidase I (Escherichia coli K-12) (UniProt P00803); test: Inhibition of Escherichia coli type 1 signal peptidase lepB assessed as residual activity at 0.0098 uM preincubated for 10 mins followed by Dabcyl-VGGTATAYGAFSRPGLE-(EDANS)-OH substrate addition measured after 2 hrs by FRET based assay (reference value: 100%); outline: as §1

Signal peptidase I (Escherichia coli K-12), sequence (P00803 whole entry): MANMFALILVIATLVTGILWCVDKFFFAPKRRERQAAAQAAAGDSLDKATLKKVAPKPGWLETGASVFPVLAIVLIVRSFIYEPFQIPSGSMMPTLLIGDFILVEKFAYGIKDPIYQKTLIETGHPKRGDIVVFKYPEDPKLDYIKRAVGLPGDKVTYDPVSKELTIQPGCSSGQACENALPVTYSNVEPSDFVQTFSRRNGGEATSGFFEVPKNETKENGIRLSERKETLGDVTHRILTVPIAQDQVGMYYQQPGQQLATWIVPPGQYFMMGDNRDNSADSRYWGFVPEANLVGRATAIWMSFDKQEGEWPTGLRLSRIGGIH
Signal peptidase I, sequence (P00803 whole entry): as above

Row | Compound | IC50 [1] [nM] | Activity [2] [%] | Activity [3] [%] | MIC [4] [µg/mL] | Activity [5] [%] | Activity [6] [%] | Activity [7] [%] | Activity [8] [%] | Activity [9] [%] | Activity [10] [%] | Activity [11] [%] | MIC [12] [µg/mL] | MIC [13] [µg/mL] | Activity [14] [%] | MIC [15] [µg/mL] | MIC [16] [µg/mL] | Activity [17] [%] | MIC [18] [µg/mL] | Activity [19] [%] | IC50 [20] [nM] | further results
1 | CCCCCCc1ccc(-c2ccc(C(=O)N[C@@H](CCCNC(=N)N)C(=O)N[C@H](C(=O)N[C@@H](C)C(=O)N[C@H]3Cc4cn(nn4)CCCN4C[C@@H]5OB(O[C@@H]5C4)[C@H](C)NC3=O)[C@@H](C)O)cc2)cc1 | 2400 | 102 | 97.2 | 8 (≈ 8.63 µM) | 32.8 | 105 | 35.7 | 76.8 | 36 | 106 | 39.1 | > 64 | 32 (≈ 34.5 µM) | 27.7 | 16 (≈ 17.3 µM) | 16 (≈ 17.3 µM) | 22.9 | 4 (≈ 4.32 µM) | 41.7 | 41 | MIC [21]: 16 µg/mL (≈ 17.3 µM); MIC [22]: 16 µg/mL (≈ 17.3 µM); Activity [23]: 108%; hemolysis at 0.75 h, 100 µM [24]: 21%; Activity [25]: 46.5%; Activity [26]: 101%
2 | CCCCCCc1ccc(-c2ccc(C(=O)N[C@@H](CCCN)C(=O)N[C@H](C(=O)N[C@@H](C)C(=O)N[C@@H](CC(N)=O)C(=O)N[C@@H](C)B(O)O)[C@@H](C)O)cc2)cc1 ({Benzoyl(4-(4-hexylphenyl))}-[Orn]TAN-boroAla) | 10100 | 87 | 84.8 | 0.5 (≈ 0.663 µM) | 8.8 | 93.9 | 15.6 | 57.5 | 20.6 | 97.7 | 20.3 | 64 (≈ 84.9 µM) | 16 (≈ 21.2 µM) | 6.7 | 4 (≈ 5.31 µM) | 2 (≈ 2.65 µM) | 5.8 | 1 (≈ 1.33 µM) | 19.2 | 52 | MIC [21]: 0.025 µg/mL (≈ 0.0332 µM); MIC [22]: 8 µg/mL (≈ 10.6 µM); Activity [23]: 95.9%; hemolysis at 0.75 h, 100 µM [24]: 4.8%; Activity [25]: 25.7%; Activity [26]: 89.3%
3 | CCCCCCc1ccc(-c2ccc(C(=O)N[C@@H](CCCN)C(=O)N[C@H](C(=O)N[C@@H](C)C(=O)N[C@H]3Cc4cn(nn4)CCO[C@@H]4C[C@@H]5OB(O[C@@H]5C4)[C@H](C)NC3=O)[C@@H](C)O)cc2)cc1 | 8000 | 90.6 | 84.3 | 4 (≈ 4.52 µM) | 27.1 | 91 | 42.2 | 77.8 | 27.1 | 90.7 | 39.1 | 64 (≈ 72.2 µM) | 32 (≈ 36.1 µM) | 4 | 8 (≈ 9.03 µM) | 8 (≈ 9.03 µM) | -2.5 | 4 (≈ 4.52 µM) | 57.6 | 175 | MIC [21]: 2 µg/mL (≈ 2.26 µM); MIC [22]: 16 µg/mL (≈ 18.1 µM); Activity [23]: 95.3%; hemolysis at 0.75 h, 100 µM [24]: 10.6%; Activity [25]: 65.2%; Activity [26]: 94.3%
